Publication PMC8020290 (Journal of Ginseng Research, 2020)
Like-named read-outs stand apart in the source and are kept apart here. Marks after values point to notes of the source that are not given here.

What was measured:
[1] = cited from earlier work
[2] = format: in vivo, Sprague Dawley rats; conditions: for AUC: 0 to 48 h; for AUC / Cmax / T1/2 / Tmax / half-life: plasma after intragastric ginsenoside Rb1 100 mg/kg, mean ± SE; for AUC increase compared with the control group: after intragastric ginsenoside Rb1 100 mg/kg
Summary of the method: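 Male SD rats (200 ± 20 g, n = 8/group) were gavaged daily for two weeks with prebiotic fibre at 1.0 g/d/rat, or sterile water (10 ml/kg). After an overnight fast, test compound was given intragastrically at 100 mg/kg. Ophthalmic plexus blood was drawn at 0.25–48 h. Plasma was acetone-precipitated with a saikosaponin A internal standard and run on positive-mode UPLC-ESI-QqQ-MS/MS. AUC0–48h came from non-compartmental analysis, mean ± SE, ANOVA/Bonferroni.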

intestinal microflora = conditions: after colimycin 20 mg/kg/day; decreased from 22.1 ± 1.2%; cited from earlier work
[3] = FOS group (1.0 g/d/rat, two weeks)
[4] = Fibersol-2 group (1.0 g/d/rat, two weeks)
[5] = GOS group (1.0 g/d/rat, two weeks)
[6] = Sprague-Dawley, rat, plasma, po, 100 mg/kg, Cmax, FOS group (1.0 g/d/rat, two weeks)
[7] = Sprague-Dawley, rat, plasma, po, 100 mg/kg, Cmax, Fibersol-2 group (1.0 g/d/rat, two weeks)
[8] = Sprague-Dawley, rat, plasma, po, 100 mg/kg, Cmax, GOS group (1.0 g/d/rat, two weeks)
[9] = Sprague-Dawley, rat, plasma, po, 100 mg/kg, T1/2, FOS group (1.0 g/d/rat, two weeks)
[10] = Sprague-Dawley, rat, plasma, po, 100 mg/kg, T1/2, Fibersol-2 group (1.0 g/d/rat, two weeks)
[11] = Sprague-Dawley, rat, plasma, po, 100 mg/kg, T1/2, GOS group (1.0 g/d/rat, two weeks)
[12] = Sprague-Dawley, rat, plasma, po, 100 mg/kg, Tmax, FOS group (1.0 g/d/rat, two weeks)
[13] = Sprague-Dawley, rat, plasma, po, 100 mg/kg, Tmax, Fibersol-2 group (1.0 g/d/rat, two weeks)
[14] = Sprague-Dawley, rat, plasma, po, 100 mg/kg, Tmax, GOS group (1.0 g/d/rat, two weeks)

| AUC [2, 3] | AUC [2, 4] | AUC [2, 5] | AUC increase compared with the control group ([2]; GOS intervention) [times] | AUC increase compared with the control group ([2]; fibersol-2 intervention) [times] | AUC increase compared with the control group ([2]; FOS intervention) [times] | Cmax [2, 6] [ng/mL] | Cmax [2, 7] [ng/mL] | Cmax [2, 8] [ng/mL] | half-life [2, 9] [h] | half-life [2, 10] [h] | half-life [2, 11] [h] | Tmax [2, 12] [h] | Tmax [2, 13] [h] | Tmax [2, 14] [h] | Molecule | oral bioavailability [1] | further results |
| --- | --- | --- | --- | --- | --- | --- | --- | --- | --- | --- | --- | --- | --- | --- | --- | --- | --- |
| 1056.88 ± 173.22^ab ng/ml∗h | 1251.99 ± 740.67^b ng/ml∗h | 1434.71 ± 415.30^b ng/ml∗h | 2.42 | 2.11 | – | – | – | – | – | – | – | – | – | – | CC(C)=CCC[C@](C)(O[C@@H]1O[C@H](CO)[C@@H](O)[C@H](O)[C@H]1O)[C@H]1CC[C@]2(C)[C@@H]1[C@H](O)C[C@@H]1[C@@]3(C)CC[C@H](O)C(C)(C)[C@@H]3CC[C@]12C [CK, 20-O-β-D-glucopyranosyl-20(S)-protopanaxadiol] | 1.8–35.0% | Cmax [2, 3]: 42.94 ± 12.08^a ng/ml; T1/2 [2, 3]: 92.12 ± 158.19^a h; Tmax [2, 3]: 24.80 ± 15.60^b h; Cmax [2, 4]: 53.38 ± 25.17^a ng/ml; T1/2 [2, 4]: 50.86 ± 65.79^a h; Tmax [2, 4]: 29.00 ± 19.72^b h; Cmax [2, 5]: 57.46 ± 7.17^a ng/ml; T1/2 [2, 5]: 77.35 ± 129.14^a h; Tmax [2, 5]: 15.30 ± 11.98^ab h |
| – | – | – | – | – | – | – | – | – | – | – | – | – | – | – | colimycin | – | ginsenoside Rb1-hydrolysing activity by intestinal microflora (intestinal microflora): 4.7 ± 2.7% |
| 1616.98 ± 321.59^b ng/ml∗h | 1754.98 ± 335.76^b ng/ml∗h | 1479.93 ± 381.35^b ng/ml∗h | 1.74 | 2.06 | 1.91 | 110 ± 25.1 | 145 ± 67.2 | 156 ± 39 | 15.2 ± 5.17 | 10.3 ± 3.79 | 18.6 ± 18 | 7.6 ± 0.89 | 7.6 ± 1.67 | 6.4 ± 0.89 | CC(C)=CCC[C@](C)(O[C@@H]1O[C@H](CO)[C@@H](O)[C@H](O)[C@H]1O)[C@H]1CC[C@]2(C)[C@@H]1[C@H](O)C[C@@H]1[C@@]3(C)CC[C@H](O[C@@H]4O[C@H](CO)[C@@H](O)[C@H](O)[C@H]4O[C@@H]4O[C@H](CO)[C@@H](O)[C@H](O)[C@H]4O)C(C)(C)[C@@H]3CC[C@]12C [Rd, ginsenoside Rd] | – | – |
| 200.38 ± 41.50^b ng/ml∗h | 153.78 ± 36.00^ab ng/ml∗h | 121.97 ± 29.35^a ng/ml∗h | – | – | 1.94 | 15.2 ± 2.49 | 35.3 ± 18.3 | 11.4 ± 3.44 | 23.2 ± 37.8 | 2.67 ± 0.95 | 4.52 ± 3.73 | 8 ± 1.41 | 6.8 ± 1.09 | 7.6 ± 1.67 | CC(C)=CCC[C@](C)(O[C@@H]1O[C@H](CO)[C@@H](O)[C@H](O)[C@H]1O)[C@H]1CC[C@]2(C)[C@@H]1[C@H](O)C[C@@H]1[C@@]3(C)CC[C@H](O[C@@H]4O[C@H](CO)[C@@H](O)[C@H](O)[C@H]4O)C(C)(C)[C@@H]3CC[C@]12C [F2, ginsenoside F2] | – | – |
| 34494.77 ± 8770.73^bc ng/ml∗h | 42110.46 ± 6452.33^c ng/ml∗h | 30813.79 ± 3334.99^b ng/ml∗h | 2.25 | 3.07 | 2.52 | 1530 ± 343 | 3880 ± 2370 | 1210 ± 126 | 19.4 ± 4.44 | 24.2 ± 4.81 | 19.7 ± 2.06 | 6.3 ± 2.82 | 1 ± 1.12 | 3.2 ± 3.55 | CC(C)=CCC[C@](C)(O[C@@H]1O[C@H](CO[C@@H]2O[C@H](CO)[C@@H](O)[C@H](O)[C@H]2O)[C@@H](O)[C@H](O)[C@H]1O)[C@H]1CC[C@]2(C)[C@@H]1[C@H](O)C[C@@H]1[C@@]3(C)CC[C@H](O[C@@H]4O[C@H](CO)[C@@H](O)[C@H](O)[C@H]4O[C@@H]4O[C@H](CO)[C@@H](O)[C@H](O)[C@H]4O)C(C)(C)[C@@H]3CC[C@]12C [Rb1, ginsenoside Rb1] | 0.28–1.18% | – |
